Screening data from PubChem BioAssay.
Shown are actives, neighbours in structure and some others; about 2.7% of the full set was active somewhere.
MC4R ag barr = human MC4R agonism via beta-arrestin; P32245; activation, % at 8.9 µM; 360,000 compounds, 0.98% hits; U2OS MC4R beta-arrestin complementation, luminescence; percent of melanotan II response, DMSO zero;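 active = activation above a per-plate cutoff, the mean activation of sample wells on that plate plus 3 SD, cut at about 8% in these data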
Target sequence (P32245 whole entry, looked up): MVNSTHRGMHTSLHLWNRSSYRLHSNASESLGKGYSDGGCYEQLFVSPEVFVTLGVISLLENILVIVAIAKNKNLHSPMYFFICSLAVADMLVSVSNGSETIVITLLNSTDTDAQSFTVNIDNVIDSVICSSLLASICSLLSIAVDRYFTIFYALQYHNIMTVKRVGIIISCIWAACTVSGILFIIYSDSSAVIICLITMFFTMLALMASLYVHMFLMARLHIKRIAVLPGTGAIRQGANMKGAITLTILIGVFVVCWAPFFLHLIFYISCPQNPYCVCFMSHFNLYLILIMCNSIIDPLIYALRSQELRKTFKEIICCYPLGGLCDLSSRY
NR1D1 modulator = Rev-erb alpha (human) modulation; P20393; Rev-erbα–FITC-DNA binding, fluorescence polarization, 90 min; activity, % at 10 µM; 370,000 compounds, 0.79% hits; AID 1259318;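 active = activity above about 14%, limit read from the data; passing the limit was not always enough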;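 also: 0% = DMSO wells with 35 nM protein and 100% = DMSO wells with 750 nM protein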
NR2E3 ag-1 = activates human photoreceptor nuclear receptor NR2E3 | Q9Y5X4 | GST-NR2E3/biotin-RetCOR TR-FRET, 1536-well | inhibition of corepressor binding, % at 4.78 µM | 320,000 compounds, 0.12% hits;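 active = percent inhibition above the cutoff of mean plus 3 SD of all tested compounds, set per screening campaign, cut at about 20% in these data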;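 also: 0% = DMSO wells and 100% = biotin wells as full block of FRET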
Target sequence (Q9Y5X4 whole entry, looked up): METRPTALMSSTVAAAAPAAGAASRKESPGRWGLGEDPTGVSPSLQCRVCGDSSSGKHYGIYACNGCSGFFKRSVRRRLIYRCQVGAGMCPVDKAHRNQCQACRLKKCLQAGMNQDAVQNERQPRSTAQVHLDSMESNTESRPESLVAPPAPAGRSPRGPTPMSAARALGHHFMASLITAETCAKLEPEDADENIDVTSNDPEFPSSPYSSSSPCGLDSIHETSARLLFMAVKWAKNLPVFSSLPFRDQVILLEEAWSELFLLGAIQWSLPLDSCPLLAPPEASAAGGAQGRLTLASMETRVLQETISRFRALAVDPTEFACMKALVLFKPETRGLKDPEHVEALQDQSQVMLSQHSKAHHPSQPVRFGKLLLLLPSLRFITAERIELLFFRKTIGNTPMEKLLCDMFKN
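Material: NR2E3–RetCOR corepressor complex | Quantity: 1.35 nM GST-tagged NR2E3 final | Schedule: 5 h at 4 °C | Replication: Singlicate compound wells | Reagent: RetCOR corepressor, biotinylated, 7 nM | Controls: Biotin wells as high control, 0.6% DMSO wells as low control | Signal: TR-FRET, Eu(K)-anti-GST donor, streptavidin-D2 acceptor, ex 340, em 617/671 nm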
NR2E3 ag-2 = human photoreceptor-specific nuclear receptor agonism; Q9Y5X4; CHO-S Gal4-NCOR/VP16-NR2E3 two-hybrid, luciferase; inhibition of corepressor binding, % at 3.98 µM; 360,000 compounds, 0.35% hits; AID 602229;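 active = inhibition above the mean of all tested compounds plus 3 SD, cut at about 70% in these data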;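 also: 0% = DMSO with NR2E3 transfected cells and 100% = cells lacking NR2E3 construct; higher means lower luciferase signal from less NR2E3 corepressor binding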
MC4R antag cAMP = antagonists of human melanocortin 4 receptor (MC4R). P32245. MC4R-expressing cells, MTII-stimulated cAMP, LANCE TR-FRET. inhibition, % at 6.5 µM. 360,000 compounds, 0.48% hits. AID 540295;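 active = inhibition above its plate's cutoff, the mean of tested wells on that plate plus 3 SD, cut at about 29% in these data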;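 also: 0% = Melanotan II alone and 100% = Melanotan II plus saturating MCL0020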
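system = U2OS cells with stable human MC4R expression | also added = Melanotan II challenge after compound preincubation | dosing = one concentration, 6.5 µM nominal | incubation = compound 30 min, challenge 1 h, detection 1 h | measured by = TR-FRET with Eu-cAMP and labeled anti-cAMP, 671 nm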
PG9 Ab binder = small molecules binding HIV-1 gp120 antibody PG9; TR-FRET gp120-PG9 antibody binding; inhibition, % at 6.7 µM; 360,000 compounds, 0.43% hits; in the data active = inhibition above about 8.5%
NR1D1 mod conf = Rev-erb alpha (human) modulation, hit confirmation. shares compounds with NR1D1 modulator. Rev-erb alpha FITC-DNA binding, fluorescence polarization, 90 min. activation, % at 25 µM. 3,000 compounds, 61% hits;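 active = activation at or above a set limit, or at least 3 SD above the negative control mean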;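 also: 0% = 35 nM protein with DMSO and 100% = 750 nM protein high control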
RORg counter = counter-screen for Rev-erb alpha modulators: RORgamma DNA binding. AID 1259320. shares compounds with NR1D1 modulator. IC50, µM. 910 compounds, 8% hits. purified RORgamma protein-FITC-DNA binding, fluorescence polarization;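 active = Compounds whose fitted half-maximal concentration for disrupting protein-DNA binding is below 10 micromolar; the record names Rev-erb in its text, so the target is in doubt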
* = called active by the depositor.

How did COC(=O)c1cc(C)nc(Nc2nc(C(N)Cc3ccc(Cl)cc3)cs2)n1 (centres undefined) do in these assays?
MC4R ag barr: 3; NR1D1 modulator: -3; NR2E3 ag-2: -7; MC4R antag cAMP: -6; PG9 Ab binder: -2

How did O=C1c2cccc3c(N4CCCCC4)ccc(c23)C(=O)N1c1cccc(O)c1 do in these assays?
MC4R ag barr: -2; NR1D1 modulator: 61*; NR2E3 ag-1: 4; NR2E3 ag-2: -92; MC4R antag cAMP: 15; PG9 Ab binder: -1; NR1D1 mod conf: 62*; RORg counter: >40

Results for Cc1ccc2nc(N3CCN(c4cccc(C)c4C)CC3)c3nnnn3c2c1 ?
MC4R ag barr: -1; NR1D1 modulator: 28*; NR2E3 ag-1: -2; NR2E3 ag-2: -8; MC4R antag cAMP: 2; PG9 Ab binder: -1; NR1D1 mod conf: 71*; RORg counter: >40

What do the screens show for `Cc1nn2c3c(cnc2c1-c1ccccc1)C(=O)CC(c1ccccc1)C3` (centres undefined)?
MC4R ag barr: -2; NR1D1 modulator: 39*; NR2E3 ag-1: 1; NR2E3 ag-2: -12; MC4R antag cAMP: 2; PG9 Ab binder: 2; NR1D1 mod conf: 19*

How did CCOc1ccc(NC(=O)CSc2nc(C3CC3)nc3ccccc23)cc1 do in these assays?
MC4R ag barr: 7; NR1D1 modulator: 129*; NR2E3 ag-1: -8; NR2E3 ag-2: 22; MC4R antag cAMP: 1; PG9 Ab binder: -2; NR1D1 mod conf: 59*; RORg counter: >40

Results for CCN(CC)S(=O)(=O)c1ccc(F)cc1 ?
MC4R ag barr: 1; NR1D1 modulator: 37*; NR2E3 ag-1: 6; NR2E3 ag-2: 3; MC4R antag cAMP: 3; PG9 Ab binder: 2; NR1D1 mod conf: 6

How did CCOc1ccc(C(=O)Nc2sc3c(c2C(=O)OC)CC(C)(C)NC3(C)C)cc1 do in these assays?
MC4R ag barr: 1; NR1D1 modulator: 70*; NR2E3 ag-1: -3; NR2E3 ag-2: -19; MC4R antag cAMP: 2; PG9 Ab binder: -1; NR1D1 mod conf: -9

Results for Cc1ccc(NC(=O)CSc2nsc(SCC(=O)Nc3ccc(C)cc3C)c2C#N)c(C)c1 ?
MC4R ag barr: -2; NR1D1 modulator: -6; NR2E3 ag-1: 3; NR2E3 ag-2: -11; MC4R antag cAMP: 1; PG9 Ab binder: 0

What do the screens show for `COc1ccc(F)cc1-c1cc(C(=O)Nc2cccnc2)[nH]n1`?
MC4R ag barr: -2; NR1D1 modulator: 0; NR2E3 ag-2: -42; MC4R antag cAMP: -2; PG9 Ab binder: -1

Results for O=C1c2cccc3c(O)ccc(c23)C(=O)N1c1ccc(Cl)cc1 ?
MC4R ag barr: 0; NR1D1 modulator: 60*; NR2E3 ag-1: 0; NR2E3 ag-2: 17; MC4R antag cAMP: 19; PG9 Ab binder: 0; NR1D1 mod conf: 53*; RORg counter: 9.4*

Results for CCOC(=O)C1CCCN(C(=O)Cn2nc(CC)n3c(cc4sccc43)c2=O)C1 (centres undefined) ?
MC4R ag barr: 2; NR1D1 modulator: 5; NR2E3 ag-1: 3; NR2E3 ag-2: -1; MC4R antag cAMP: 5; PG9 Ab binder: 2

Results for CN(C)c1ccc(/C=C(\C#N)C(=O)Nc2nc3c(s2)CCN(Cc2ccccc2)C3)cc1 ?
MC4R ag barr: -3; NR1D1 modulator: 28*; NR2E3 ag-1: 1; NR2E3 ag-2: -27; MC4R antag cAMP: 9; PG9 Ab binder: -1; NR1D1 mod conf: 22*

How did COc1ccc(-c2cc(C(F)(F)F)n3nc(C(=O)Nc4cc(C)on4)cc3n2)cc1OC do in these assays?
MC4R ag barr: 1; NR1D1 modulator: 34*; NR2E3 ag-1: 0; NR2E3 ag-2: -27; MC4R antag cAMP: 14; PG9 Ab binder: 0; NR1D1 mod conf: 26*

How did CC(C)c1ccc(S(=O)(=O)c2nnn3c2nc(N2CCCCC2)c2ccccc23)cc1 do in these assays?
MC4R ag barr: -1; NR1D1 modulator: 30*; NR2E3 ag-1: 3; NR2E3 ag-2: -15; MC4R antag cAMP: 11; PG9 Ab binder: 0; NR1D1 mod conf: 29*

How did O=c1[nH]c(-c2ccc3c(c2)OCO3)nc2c1sc(=S)n2-c1ccccc1 do in these assays?
MC4R ag barr: 0; NR1D1 modulator: 76*; NR2E3 ag-1: 3; NR2E3 ag-2: -24; MC4R antag cAMP: 11; PG9 Ab binder: -2; NR1D1 mod conf: 18

What do the screens show for `Cc1cccc(NC(=O)c2cc(NC(=O)c3ccccc3)ccc2N2CCCCC2)c1`?
MC4R ag barr: -2; NR1D1 modulator: 34*; NR2E3 ag-1: 0; NR2E3 ag-2: -6; MC4R antag cAMP: -6; PG9 Ab binder: 1; NR1D1 mod conf: 1

How did CCOC(=O)c1c(CSC(=N)N)n(C)c2cc(Br)c(OC(C)=O)cc12 do in these assays?
MC4R ag barr: -3; NR1D1 modulator: 0; NR2E3 ag-1: -2; NR2E3 ag-2: -11; MC4R antag cAMP: 1; PG9 Ab binder: -2

Results for CCC(C)NC(=O)Cn1c(=O)n(-c2ccccc2)c(=O)c2ccc(C(=O)NCc3ccco3)cc21 (centres undefined) ?
MC4R ag barr: -2; NR1D1 modulator: 2; NR2E3 ag-1: 4; NR2E3 ag-2: -24; MC4R antag cAMP: -3; PG9 Ab binder: -1

What do the screens show for `O=C(CN1C(=O)NC2(CCCc3ccccc32)C1=O)N1CCN(c2cccc(C(F)(F)F)c2)CC1` (centres undefined)?
MC4R ag barr: 1; NR1D1 modulator: -13; NR2E3 ag-1: -4; NR2E3 ag-2: -37; MC4R antag cAMP: 9; PG9 Ab binder: 4

How did COc1ccccc1N1CCN(C(=O)c2oc3cc(C)cc(C)c3c2C)CC1 do in these assays?
MC4R ag barr: -2; NR1D1 modulator: -8; NR2E3 ag-1: 2; NR2E3 ag-2: -14; MC4R antag cAMP: 6; PG9 Ab binder: -1

Results for CCOC(=O)N1CCC(N2C(=O)c3ccc(C(=O)NCc4ccco4)cc3C2=O)CC1 ?
MC4R ag barr: 0; NR1D1 modulator: 7; NR2E3 ag-1: 4; NR2E3 ag-2: -23; MC4R antag cAMP: 4; PG9 Ab binder: -2

What do the screens show for `O=C(Nc1ccncc1)Nc1cccc(C(F)(F)F)c1`?
MC4R ag barr: 0; NR1D1 modulator: -4; NR2E3 ag-1: 1; NR2E3 ag-2: 15; MC4R antag cAMP: 1; PG9 Ab binder: 0

What do the screens show for `CN(C)c1cccc(C(=O)NC2CCCc3ccccc32)c1` (centres undefined)?
MC4R ag barr: 0; NR1D1 modulator: -7; NR2E3 ag-1: 0; NR2E3 ag-2: 13; MC4R antag cAMP: -5; PG9 Ab binder: -3

What do the screens show for `OC[C@H]1O[C@@H](n2cnc3c(Nc4ccccc4)ncnc32)[C@H](O)[C@@H]1O`?
MC4R ag barr: 1; NR1D1 modulator: 9; NR2E3 ag-1: 5; NR2E3 ag-2: -14; MC4R antag cAMP: 16; PG9 Ab binder: 0

What do the screens show for `O=C(NCc1nnnn1-c1ccc(F)c(F)c1)c1cc2ccccc2o1`?
MC4R ag barr: -3; NR1D1 modulator: -3; NR2E3 ag-1: 2; NR2E3 ag-2: -3; MC4R antag cAMP: -7; PG9 Ab binder: -1

How did CC(C)N(C(=O)Cn1cc(S(=O)(=O)CC(=O)NC2CCCCC2)c2ccccc21)C(C)C do in these assays?
MC4R ag barr: 1; NR1D1 modulator: -5; NR2E3 ag-1: -3; NR2E3 ag-2: 0; MC4R antag cAMP: 1; PG9 Ab binder: -1

How did O=S1(=O)c2ccc(N3CCSCC3)cc2Oc2ccccc2CN1Cc1cn(Cc2ccc(F)cc2)nn1 do in these assays?
NR1D1 modulator: 20*; NR1D1 mod conf: 19*
